Results reported in ChEMBL document CHEMBL2021787 (Bioorg Med Chem Lett, 2012).

What was measured:
[1] = test system: Mycobacterium tuberculosis; assay: Antimycobacterial activity against Mycobacterium tuberculosis H37Rv by agar dilution method; assay type: functional
In short: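 Agar dilution on Middlebrook 7H11 agar supplemented with OADC, following the NCCLS approach, using log-phase M. tuberculosis cultures. Run in triplicate. MIC was taken as the lowest concentration giving complete inhibition of growth.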

HepG2 = assay: Cytotoxicity against human HepG2 cells at 20 to 25 uM after 48 hrs by MTT assay; assay type: cell-based; conditions: hepg2, 48 h
In short: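 HepG2 cells were seeded at 2500/well and grown 24 h, then exposed to compound for 48 h. MTT (20 µL of a 5 mg/mL stock) was added for 2.5 h at 37 °C, and OD was read at 570 nm. Results are reported as % inhibition at a single concentration.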

Rattus norvegicus [2] = assay: (§1) AUC (0 to t) in Wistar rat at 50 mg/kg, po administered as single dose; assay type: ADME, organism-based, Plasma; design: dose 50 mg/kg, route oral; conditions: in vivo
In short: (§2)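 Male Wistar rats got a single oral dose of 50 mg/kg as a suspension in 0.25% sodium CMC with Tween 80. Plasma was measured by reverse-phase HPLC with PDA detection and analysed non-compartmentally. AUC covered 10 h. Bioavailability was derived against a separate 10 mg/kg iv bolus dose in the same vehicle system as the iv study.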

[3] = Cmax in Wistar rat at 50 mg/kg, po administered as single dose; assay type: ADME, organism-based; design: dose 50 mg/kg, route oral; conditions: in vivo; in short: as §2
[4] = Tmax in Wistar rat at 50 mg/kg, po administered as single dose; assay type: ADME, organism-based; design: dose 50 mg/kg, route oral; conditions: in vivo; in short: as §2
Rattus norvegicus [5] = assay: (§3) Oral bioavailability in Wistar rat at 50 mg/kg administered as single dose; assay type: ADME, organism-based; conditions: in vivo; in short: as §2
Rattus norvegicus [6] = assay: (§4) AUC (0 to t) in Wistar rat at 10 mg/kg, iv administered as single bolus dose; assay type: ADME, organism-based, Plasma; design: dose 10 mg/kg, route intravenous; conditions: in vivo
In short: (§5)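 Male Wistar rats given a single iv bolus of 10 mg/kg in 20% propylene glycol, 10% cremophor ELP and 20% N-methylpyrrolidone in normal saline. Plasma was assayed by reverse-phase HPLC with PDA detection. Parameters came from plasma concentration–time data by non-compartmental analysis.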

[7] = Cmax in Wistar rat at 10 mg/kg, iv administered as single bolus dose; assay type: ADME, organism-based; design: dose 10 mg/kg, route intravenous; conditions: in vivo; in short: as §5
[8] = Elimination rate constant in Wistar rat at 10 mg/kg, iv administered as single bolus dose; assay type: ADME, organism-based; design: dose 10 mg/kg, route intravenous; conditions: in vivo; in short: as §5
[9] = Volume of distribution in Wistar rat at 10 mg/kg, iv administered as single bolus dose; assay type: ADME, organism-based; design: dose 10 mg/kg, route intravenous; conditions: in vivo; in short: as §5
[10] = Plasma clearance in Wistar rat at 10 mg/kg, iv administered as single bolus dose; assay type: ADME, organism-based; design: dose 10 mg/kg, route intravenous; in short: as §5
[11] = test system: Mycobacterium tuberculosis; assay: Ratio of INH MIC to compound MIC for Mycobacterium tuberculosis H37Rv by agar dilution method; assay type: functional
[12] = as §1; assay type: ADME, organism-based, Plasma; design: dose 50 mg/kg, route oral; conditions: Wistar, plasma; in short: as §2
[13] = as §3; assay type: ADME, organism-based; conditions: Wistar, in vivo; in short: as §2
[14] = as §4; assay type: ADME, organism-based, Plasma; design: dose 10 mg/kg, route intravenous; conditions: Wistar, plasma; in short: as §5
[15] = Half life in Wistar rat at 10 mg/kg, iv administered as single bolus dose; assay type: ADME, organism-based; design: dose 10 mg/kg, route intravenous; conditions: in vivo; in short: as §5

| SMILES | MIC [1] | Activity (HepG2) | other results |
| --- | --- | --- | --- |
| CC1(C)CC(=O)C2=C(C1)N(NC(=O)c1ccncc1)C1=C(C(=O)CC(C)(C)C1)C2c1ccccc1OCc1ccccc1 | 0.17 µM | – | – |
| O=C(NN1C(=O)CCSC1c1ccc(O)cc1)c1ccncc1 (stereo not drawn) | 18.9 µM | 10.7% | – |
| COc1cc(C2SCCC(=O)N2NC(=O)c2ccncc2)ccc1O (stereo not drawn) | 8.7 µM | 16.11% | – |
| O=C(c1ccncc1)N1N=CCC1(O)C(F)(F)F (stereo not drawn) | 0.77 µM | – | – |
| O=C(NN1C(=O)CCSC1c1ccccc1F)c1ccncc1 (stereo not drawn) | 0.6 µM | 18.6% | – |
| O=C(NN1C(=O)CCSC1c1cccc([N+](=O)[O-])c1)c1ccncc1 (stereo not drawn) | 0.56 µM | 28.6% | – |
| Cc1ccc(C2SCCC(=O)N2NC(=O)c2ccncc2)cc1 (stereo not drawn) | 9.56 µM | 12.4% | – |
| COc1cc(C2SCCC(=O)N2NC(=O)c2ccncc2)cc(OC)c1OC (stereo not drawn) | 7.76 µM | 8.6% | – |
| O=C(NN1C(=O)CCSC1Cc1ccc([N+](=O)[O-])o1)c1ccncc1 (stereo not drawn) | 4.48 µM | 38.6% | – |
| COc1ccc(C2SCCC(=O)N2NC(=O)c2ccncc2)cc1 (stereo not drawn) | 4.54 µM | 12.6% | – |
| NNC(=O)c1ccncc1 [ISONIAZID] | 0.36 µM | 10% | AUCt (Rattus norvegicus [2]): 197090 ng·h/mL; Cmax [3]: 52300 ng/mL; Tmax [4]: 2 h; F (Rattus norvegicus [5]): 17.36%; AUCt (Rattus norvegicus [6]): 684000 ng·h/mL; Cmax [7]: 298000 ng/mL; k el [8]: 6.67e-05 s⁻¹; Vd [9]: 0.026 L; clearance [10]: 0.21 mL/min/kg |
| C/C(=N\NC(=O)c1ccncc1)c1ccc(NC(=S)Nc2ccc(F)cc2)cc1 | 0.45 µM | – | – |
| CN(C)c1ccc(C2SCCC(=O)N2NC(=O)c2ccncc2)cc1 (stereo not drawn) | 8.78 µM | 4.6% | – |
| O=C(NN1C(=O)CCSC1c1ccccc1[N+](=O)[O-])c1ccncc1 (stereo not drawn) | 2.12 µM | 28.8% | – |
| O=C(NNCc1ccccc1)c1ccncc1 | 0.2 µg/mL | – | – |
| O=C(NN1C(=O)CCSC1c1ccccc1Br)c1ccncc1 (stereo not drawn) | 0.25 µM | 22.2% | – |
| O=C(NN=C1CCCCC1)c1ccncc1 | 0.0004 µM | – | – |
| O=C(NN1C(=O)CCSC1c1ccc(OCc2ccccc2)cc1)c1ccncc1 (stereo not drawn) | 0.12 µM | 8.8% | Ratio [11]: 3; AUC(0-t) [12]: 5870 ng·h/mL; Cmax [3]: 1310 ng/mL; Tmax [4]: 3 h; bioavailability [13]: 16.7%; AUC(0-t) [14]: 7500 ng·h/mL; Cmax [7]: 5290 ng/mL; k el [8]: 0.000172 s⁻¹; half-life [15]: 1.14 h; Vd [9]: 1.99 L; clearance [10]: 22.5 mL/min/kg |
| C/C(=N/NC(=O)c1ccncc1)c1cccc(CN2CCNCC2)c1O | 0.56 µM | – | – |
| O=C(NN1C(=O)CCSC1c1ccccc1C(F)(F)F)c1ccncc1 (stereo not drawn) | 0.52 µM | 24.2% | – |

| SMILES | MIC [1] | Activity (HepG2) | other results |
| --- | --- | --- | --- |
| O=C(NN1C(=O)CCSC1Cc1ccco1)c1ccncc1 (stereo not drawn) | 41.2 µM | 18.6% | – |
| O=C(NN1C(=O)CCSC1c1ccc(Br)cc1)c1ccncc1 (stereo not drawn) | 0.5 µM | 18.4% | – |
| Cc1ccccc1C1SCCC(=O)N1NC(=O)c1ccncc1 (stereo not drawn) | 9.56 µM | 12.6% | – |
| CC(C)c1ccc(C2SCCC(=O)N2NC(=O)c2ccncc2)cc1 (stereo not drawn) | 2.14 µM | 19% | – |
| O=C(NN1C(=O)CCSC1c1ccccc1)c1ccncc1 (stereo not drawn) | 9.9 µM | 10.6% | – |
| Cc1c(CN2CCN(c3cccc(C(F)(F)F)c3)CC2)cc(-c2ccccc2)n1NC(=O)c1ccncc1 [SUDOTERB] | 0.25 µg/mL | – | – |
| COc1cccc(C2SCCC(=O)N2NC(=O)c2ccncc2)c1 (stereo not drawn) | 9.08 µM | 10.4% | – |
| O=C(NN1C(=O)CCSC1c1cccc(C(F)(F)F)c1)c1ccncc1 (stereo not drawn) | 0.52 µM | 26.4% | – |
| O=C(NN1C(=O)CCSC1c1ccccc1O)c1ccncc1 (stereo not drawn) | 19 µM | 8.6% | – |
| O=C(NN1C(=O)CCSC1c1cccc(F)c1)c1ccncc1 (stereo not drawn) | 0.6 µM | 16.4% | – |
| Cc1cccc(C2SCCC(=O)N2NC(=O)c2ccncc2)c1 (stereo not drawn) | 9.56 µM | 8.6% | – |
| COc1ccccc1C1SCCC(=O)N1NC(=O)c1ccncc1 (stereo not drawn) | 9.08 µM | 15.2% | – |
| O=C(NN1C(=O)CCSC1c1cccc(O)c1)c1ccncc1 (stereo not drawn) | 9.49 µM | 8.2% | – |
| O=C(NN1C(=O)CCSC1c1ccc(Cl)cc1)c1ccncc1 (stereo not drawn) | 0.575 µM | 26.8% | – |
| O=C(NN1C(=O)CCSC1c1ccc(C(F)(F)F)cc1)c1ccncc1 (stereo not drawn) | 0.13 µM | 20.6% | – |
| O=C(NN1C(=O)CCSC1c1ccc(F)cc1)c1ccncc1 (stereo not drawn) | 0.3 µM | 18.6% | – |
| O=C(NN1C(=O)CCSC1c1cccc(OCc2ccccc2)c1)c1ccncc1 (stereo not drawn) | 0.24 µM | 12.6% | – |
| O=C(NN1C(=O)CCSC1c1ccc([N+](=O)[O-])cc1)c1ccncc1 (stereo not drawn) | 1.11 µM | 32% | – |
| O=C(NN1C(=O)CCSC1c1ccccc1OCc1ccccc1)c1ccncc1 (stereo not drawn) | 0.24 µM | 10.6% | – |
| O=C(NN1C(=O)CCSC1c1ccccc1Cl)c1ccncc1 (stereo not drawn) | 1.15 µM | 20.6% | – |
